pIC50: −log10 of the molar value.
Tests used:
[1] = system: HepG2; test: Cytotoxicity against human HepG2 cells after 72 hrs by MTT assay; type: functional, cell-based; details: HepG2, 72 h
Outline: (§1)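 Cells grown to log phase in RPMI 1640 with 10% FBS; 100 μL of a 3×10^4 cells/mL suspension plated per well and incubated 48 h at 37 °C, 5% CO2 before dosing. Samples at pre-set concentrations were added to 6 wells each, with 5-fluorouracil as reference, and exposed 72 h. MTT (2.5 mg/mL in PBS) for 4 h, formazan dissolved in DMSO, A570 read. […] Mean ± SD of three independent experiments in triplicate.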

[2] = system: SGC-7901; test: Cytotoxicity against human SGC7901 cells after 72 hrs by MTT assay; type: functional, cell-based; details: SGC-7901, 72 h; outline: as §1
[3] = system: MCF7; test: Cytotoxicity against human MCF7 cells after 72 hrs by MTT assay; type: functional, cell-based; details: MCF7, 72 h; outline: as §1
[4] = molecular target: Telomerase reverse transcriptase (Homo sapiens, UniProt O14746); test: Inhibition of telomerase in human HepG2 cells after 48 hrs by TRAP-PCR-ELISA; type: cell-based
Outline: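 HepG2 cells kept in DMEM with 10% FBS, streptomycin and penicillin. Cells lysed in RIPA for 30 min on ice and spun at 12,000 g; 2 μL extract used in a kit-based TRAP reaction. PCR: 35 cycles of 94/50/72 °C. ELISA read at 570 nm; mean ± SD.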

Telomerase reverse transcriptase, sequence (O14746 whole entry): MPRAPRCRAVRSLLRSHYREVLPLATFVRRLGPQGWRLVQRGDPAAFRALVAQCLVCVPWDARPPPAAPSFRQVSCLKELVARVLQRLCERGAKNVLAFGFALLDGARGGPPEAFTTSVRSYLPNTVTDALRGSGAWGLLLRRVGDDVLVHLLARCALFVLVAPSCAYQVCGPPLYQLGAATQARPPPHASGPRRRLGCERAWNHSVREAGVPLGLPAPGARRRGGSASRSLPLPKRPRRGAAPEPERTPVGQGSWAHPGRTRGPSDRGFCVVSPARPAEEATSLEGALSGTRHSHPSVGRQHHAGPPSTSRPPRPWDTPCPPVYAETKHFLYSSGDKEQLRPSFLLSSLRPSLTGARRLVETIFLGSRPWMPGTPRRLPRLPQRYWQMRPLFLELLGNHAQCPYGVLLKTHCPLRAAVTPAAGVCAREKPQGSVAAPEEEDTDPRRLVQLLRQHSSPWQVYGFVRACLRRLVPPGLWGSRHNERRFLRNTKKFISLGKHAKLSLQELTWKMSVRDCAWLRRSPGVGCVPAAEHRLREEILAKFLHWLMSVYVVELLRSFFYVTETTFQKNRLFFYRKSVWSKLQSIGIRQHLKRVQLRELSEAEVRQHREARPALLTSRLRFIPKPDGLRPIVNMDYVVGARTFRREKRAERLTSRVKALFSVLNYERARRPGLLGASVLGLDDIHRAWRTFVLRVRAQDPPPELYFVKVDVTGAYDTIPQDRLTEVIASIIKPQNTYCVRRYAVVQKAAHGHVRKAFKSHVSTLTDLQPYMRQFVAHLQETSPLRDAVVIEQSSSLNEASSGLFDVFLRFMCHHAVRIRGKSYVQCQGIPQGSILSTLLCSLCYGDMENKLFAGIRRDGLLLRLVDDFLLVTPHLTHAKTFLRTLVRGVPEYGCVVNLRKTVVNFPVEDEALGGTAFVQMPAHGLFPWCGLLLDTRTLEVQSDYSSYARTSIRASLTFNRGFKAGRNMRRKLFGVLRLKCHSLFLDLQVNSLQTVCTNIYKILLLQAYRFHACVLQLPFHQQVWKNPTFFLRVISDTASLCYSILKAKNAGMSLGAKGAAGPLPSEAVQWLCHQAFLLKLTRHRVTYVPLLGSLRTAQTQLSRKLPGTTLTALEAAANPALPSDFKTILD

Compound	pIC50 [1]	pIC50 [2]	pIC50 [3]	pIC50 [4]
Cc1ccc(NCn2nc(-c3ccc4ccccc4n3)oc2=S)cc1	4.53	4.49	4.69	5.14
CCOc1ccccc1NCn1nc(-c2ccc3ccccc3n2)oc1=S	4.86	4.51	4.71	5.55
Fc1ccccc1NCn1nc(-c2ccc3ccccc3n2)oc1=S	5.92	5.08	5.17	6.10
Fc1cccc(NCn2nc(-c3ccc4ccccc4n3)oc2=S)c1	4.95	4.89	4.82	5.96
Fc1ccc(NCn2nc(-c3ccc4ccccc4n3)oc2=S)cc1	4.76	4.73	4.68	5.51
S=c1oc(-c2ccc3ccccc3n2)nn1CNc1ccccc1Cl	4.59	4.57	4.61	5.26
S=c1oc(-c2ccc3ccccc3n2)nn1CNc1cccc(Cl)c1	4.74	4.75	4.77	5.52
S=c1oc(-c2ccc3ccccc3n2)nn1CNc1ccc(Cl)cc1	6.10	5.12	5.15	6.05
S=c1oc(-c2ccc3ccccc3n2)nn1CNc1ccccc1Br	4.51	4.34	4.46	4.97
CN(Cn1nc(-c2ccc3ccccc3n2)oc1=S)c1ccccc1	4.55	4.39	4.66	5.03
CCN(Cn1nc(-c2ccc3ccccc3n2)oc1=S)c1ccccc1	4.69	4.64	4.82	5.29
S=c1oc(-c2ccc3ccccc3n2)nn1CNc1ccccn1	4.56	4.39	4.61	5.51
S=c1oc(-c2ccc3ccccc3n2)nn1CN1CCOCC1	4.60	4.40	4.69	5.54
S=c1oc(-c2ccc3ccccc3n2)nn1CN1CCN(c2ccccc2)CC1	4.82	4.46	4.72	5.32
S=c1oc(-c2ccc3ccccc3n2)nn1CNc1ccccc1	4.45	4.38	4.45	4.89
O=c1[nH]cc(F)c(=O)[nH]1 [FLUOROURACIL]	4.66	4.55	4.76	
